For assay [1], the system named is molinema dessetae. The assay is described as follows: Antifilarial activity against Molinema dessetae in vivo against female adult worms at a dose of 1000 mg/kg subcutaneously once a day for 5 days; Active. The class given is functional, organism-based. Set-up: dose 1000 mg/kg.
In assay [2] the test system is molinema dessetae. The assay is described as follows: Antifilarial activity against Molinema dessetae in vivo against male adult worms at a dose of 1000 mg/kg subcutaneously once a day for 5 days; Active. The format is functional, organism-based. Set-up: dose 1000 mg/kg.
A short description of assay [3]: Antifilarial activity against Molinema dessetae in vivo in Proechimys oris the natural host at a dose of 1000 mg/kg subcutaneously once a day for 5 days. Value is expressed as number of infected P. oris. The format is functional. The conditions noted are these: route subcutaneous.
A short description of assay [4]: Effective concentration of compound necessary to kill 50% of infective larvae of Molinema dessetae after 7 days was determined in vitro. The class given is functional.
The test system of assay [5] is molinema dessetae.
For assay [6], the system named is molinema dessetae. The assay is described as follows: Antifilarial activity against Molinema dessetae in vivo against female adult worms at a dose of 0.2 mg/kg subcutaneously once a day for 5 days; Active. The format is functional, organism-based. Set-up: dose 0.2 mg/kg.
Assay [7] relates to molinema dessetae. The assay is described as follows: Antifilarial activity against Molinema dessetae in vivo against male adult worms at a dose of 0.2 mg/kg subcutaneously once a day for 5 days; Active. The format is functional, organism-based. Set-up: dose 0.2 mg/kg.
In assay [8] the test system is molinema dessetae. The assay can be described thus: Antifilarial activity against Molinema dessetae in vivo in Proechimys oris the natural host at a dose of 0.2 mg/kg subcutaneously once a day for 5 days. Value is expressed as number of infected P. oris. The format is functional, organism-based. Set-up: dose 0.2 mg/kg.
Assay [9] concerns molinema dessetae. The assay can be described thus: Antifilarial activity against Molinema dessetae in vivo against male adult worms at a dose of 200 mg/kg subcutaneously once a day for 5 days; Inactive. The class given is functional, organism-based. Set-up: dose 200 mg/kg. The procedure, abridged:
(§1)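 Proechimys oris of both sexes were each infected with 200 infective larvae dissected from Aedes aegypti mosquitoes. Microfilaremia was checked, and the rodents were treated 150–180 days post-infection. Compound was given subcutaneously as a 1% carboxymethylcellulose suspension once daily for 5 consecutive days. Microfilaremia was followed for 6 weeks, then adult male and female worms were counted at autopsy. A compound was scored active if no males and ≤1.6 females were found (p = 0.12).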

The nature of assay [10]: Antifilarial activity against Molinema dessetae in vivo in Proechimys oris the natural host at a dose of 200 mg/kg subcutaneously once a day for 5 days. Value is expressed as number of infected P. oris. The class given is functional. The conditions noted are these: route subcutaneous. An outline of the steps: as §1
Assay [11] can be described thus: Effective concentration of compound necessary to kill 50% of infective larvae of Molinema dessetae after 7 days was determined in vitro; Value ranges from 20-100. The class given is functional. An outline of the steps:
(§2)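 Infective larvae from the intermediate host were decontaminated and held 20 per 1.5 mL in a biphasic medium: L929 feeder layer with RPMI and fetal calf serum (90:10), plus penicillin and streptomycin. Compound solutions at several concentrations were made in DMSO, and 10 μL of each was added. After 7 days, survival was corrected by control, in duplicate runs. EC ranges are given in μM.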

In assay [12] the test system is molinema dessetae. The assay can be described thus: Antifilarial activity against Molinema dessetae in vivo against female adult worms at a dose of 200 mg/kg subcutaneously once a day for 5 days. Set-up: dose 200 mg/kg. The class given is functional, organism-based. An outline of the steps:
as §1

Assay [13] deals with molinema dessetae. The assay can be described thus: Effective concentration of compound necessary to kill 90% of infective larvae of Molinema dessetae after 7 days was determined in vitro; Value ranges from 100-500. The format is functional. An outline of the steps:
as §2

For assay [14], the system named is molinema dessetae. The assay can be described thus: Antifilarial activity against Molinema dessetae in vivo against male adult worms at a dose of 200 mg/kg subcutaneously once a day for 5 days; Active. The format is functional, organism-based. Set-up: dose 200 mg/kg. An outline of the steps:
as §1

In assay [15] the test system is molinema dessetae. The assay is described as follows: Antifilarial activity against Molinema dessetae in vivo against male adult worms at a dose of 50 mg/kg subcutaneously once a day for 5 days; Inactive. The format is functional, organism-based. Set-up: dose 50 mg/kg. An outline of the steps: as §1
A short description of assay [16]: Antifilarial activity against Molinema dessetae in vivo in Proechimys oris the natural host at a dose of 50 mg/kg subcutaneously once a day for 5 days. Value is expressed as number of infected P. oris. The conditions noted are these: route subcutaneous. The class given is functional. The procedure, abridged: as §1
Assay [17] has as its system molinema dessetae. The assay is described as follows: Antifilarial activity against Molinema dessetae in vivo against female adult worms at a dose of 200 mg/kg subcutaneously once a day for 5 days; Active. Set-up: dose 200 mg/kg. The class given is functional, organism-based. The procedure, abridged:
as §1

In assay [18] the test system is molinema dessetae. The assay is described as follows: Antifilarial activity against Molinema dessetae in vivo against male adult worms at a dose of 40 mg/kg subcutaneously once a day for 5 days; Active. The class given is functional, organism-based. Set-up: dose 40 mg/kg.
The nature of assay [19]: Antifilarial activity against Molinema dessetae in vivo in Proechimys oris the natural host at a dose of 40 mg/kg subcutaneously once a day for 5 days. Value is expressed as number of infected P. oris. The class given is functional. The conditions noted are these: route subcutaneous.
Assay [20] is described as follows: Effective concentration of compound necessary to kill 50% of infective larvae of Molinema dessetae after 7 days was determined in vitro; Value ranges from 100-500. The format is functional. The procedure, abridged: as §2
Assay [21] deals with molinema dessetae. The assay can be described thus: Antifilarial activity against Molinema dessetae in vivo against female adult worms at a dose of 40 mg/kg subcutaneously once a day for 5 days; Active. Set-up: dose 40 mg/kg. The format is functional, organism-based.
Assay [22] deals with molinema dessetae. The assay is described as follows: Antifilarial activity against Molinema dessetae in vivo against female adult worms at a dose of 100 mg/kg subcutaneously once a day for 5 days; Active. The format is functional, organism-based. Set-up: dose 100 mg/kg. An outline of the steps: as §1
The test system of assay [23] is molinema dessetae. The assay is described as follows: Antifilarial activity against Molinema dessetae in vivo against male adult worms at a dose of 100 mg/kg subcutaneously once a day for 5 days; Active. The format is functional, organism-based. Set-up: dose 100 mg/kg. The procedure, abridged: as §1
Assay [24] in a line: Antifilarial activity against Molinema dessetae in vivo in Proechimys oris the natural host at a dose of 100 mg/kg subcutaneously once a day for 5 days. Value is expressed as number of infected P. oris. The format is functional. The conditions noted are these: route subcutaneous. An outline of the steps: as §1
Assay [25] relates to molinema dessetae. The assay is described as follows: Effective concentration of compound necessary to kill 90% of infective larvae of Molinema dessetae after 7 days was determined in vitro; Value ranges from 20-100. The format is functional. The procedure, abridged:
as §2

For assay [26], the system named is molinema dessetae. The assay can be described thus: Antifilarial activity against Molinema dessetae in vivo against male adult worms at a dose of 10 mg/kg subcutaneously once a day for 5 days; Active. The class given is functional, organism-based. Set-up: dose 10 mg/kg. The procedure, abridged: as §1
Assay [27] is described as follows: Antifilarial activity against Molinema dessetae in vivo in Proechimys oris the natural host at a dose of 10 mg/kg subcutaneously once a day for 5 days. Value is expressed as number of infected P. oris. The class given is functional. The conditions noted are these: route subcutaneous. The procedure, abridged:
as §1

For assay [28], the system named is molinema dessetae. The assay is described as follows: Antifilarial activity against Molinema dessetae in vivo against female adult worms at a dose of 10 mg/kg subcutaneously once a day for 5 days; Active. Set-up: dose 10 mg/kg. The class given is functional, organism-based. An outline of the steps: as §1

Active and inactive are the calls of the source.

The term EC50 denotes the concentration at which the effect is half-maximal. Higher therefore signals weaker potency. For orientation: EC90 means the concentration at which the effect reaches the 90% level. Low readings indicate an effect from little substance, high ones a need for much substance.

As for `C[C@@H]1O[C@@H]1P(=O)([O-])[O-].[Na+].[Na+]` [PHOSPHOMYCIN DISODIUM], the result in [1] and in assay [2] was Active. The compound also gave an Activity in assay [3] of 2. Moreover, the EC50 in assay [4] was over 500 µM. This compound also showed an EC90 in [5] of over 500 µM.

Take IVERMECTIN: the result in [6] and in assay [7] was Active. Moreover, the Activity in [8] came out at 2. Also, the EC90 in [5] is under 20 µM.

On to `CCCN1CCN(S(=O)(=O)C2OC2c2ccccc2)CC1` (stereo unspecified), for which the result in assay [9] and in [12] was inactive. This compound displayed an Activity in [10] of 2. Further, the EC50 in assay [11] was determined as 100 µM. In assay [13], this compound came in with an EC90 of 500 µM.

Take `CN(C)S(=O)(=O)[C@@H]1O[C@H]1c1ccccc1`: the outcome in [14] and in [17] was Active. Further, in assay [15], the result was inactive. The Activity in assay [10] and in assay [16] was 2 each time. In [11], this compound returned an EC50 of 100 µM. This compound came in with a 90% effect concentration (EC90) in assay [13] of 500 µM.

Consider `Cc1ccc(C(=O)Nc2ccc(S(=O)(=O)O)c3cc(S(=O)(=O)O)cc(S(=O)(=O)O)c23)cc1NC(=O)c1cccc(NC(=O)Nc2cccc(C(=O)Nc3cc(C(=O)Nc4ccc(S(=O)(=O)O)c5cc(S(=O)(=O)O)cc(S(=O)(=O)O)c45)ccc3C)c2)c1` [SURAMIN], for which the result in assay [18] and in assay [21] was Active. The compound also displayed an Activity in assay [19] of 2. Also, the EC50 in assay [20] came out at 500 µM. This compound also registered an EC90 in [13] of 500 µM.

Take `O=S(=O)([C@@H]1O[C@H]1c1ccccc1)N1CCOCC1`: the outcome in assay [22] and in assay [23] was Active. Also, the Activity in assay [24] was found to be 3. In assay [11], the EC50 was 100 µM. This compound also displayed an EC90 in assay [25] of 100 µM.

On to `CN1CCN(S(=O)(=O)[C@@H]2O[C@H]2c2ccccc2)CC1`, for which the outcome in assay [26] and in [28] was Active. The compound also yielded an Activity in assay [27] of 4. For the same compound, the EC50 in assay [11] stood at 100 µM. The same compound showed an EC90 in assay [25] of 100 µM.

For the origin of these results see ChEMBL document CHEMBL1123563, “New antifilarial agents. 1. Epoxy sulfonamides and ethynesulfonamides” (J Med Chem, 1987).
